Experiments:
Rattus norvegicus [1] = experiment: Antiinflammatory activity in albino rat assessed as inhibition of carrageenan-induced paw edema at 0.28 mmol/kg, po administered 30 mins prior to carrageenan-challenge measured after 1 hr relative to control; format: functional
Summary of the method: (§1)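 Male albino rats in groups of four were fasted 24 h with water allowed. Dosing was oral at 0.28 mmol/kg, suspended in 0.5% w/v CMC; controls got CMC alone. After 30 min, 0.1 ml of 1% carrageenan in saline went subplantar into the right hind paw and saline into the left. Paw thickness was read by caliper before and at 1–5 h. % inhibition = [(VR−VL)control−(VR−VL)treated]/(VR−VL)control ×100. Mean ± SEM, n = 4, one-way ANOVA vs control.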

Rattus norvegicus [2] = experiment: Antiinflammatory activity in albino rat assessed as inhibition of carrageenan-induced paw edema at 0.28 mmol/kg, po administered 30 mins prior to carrageenan-challenge measured after 2 hrs relative to control; format: functional; summary of the method: as §1
Rattus norvegicus [3] = experiment: Antiinflammatory activity in albino rat assessed as inhibition of carrageenan-induced paw edema at 0.28 mmol/kg, po administered 30 mins prior to carrageenan-challenge measured after 3 hrs relative to control; format: functional; summary of the method: as §1
Rattus norvegicus [4] = experiment: Antiinflammatory activity in albino rat assessed as inhibition of carrageenan-induced paw edema at 0.28 mmol/kg, po administered 30 mins prior to carrageenan-challenge measured after 4 hrs relative to control; format: functional; summary of the method: as §1
Rattus norvegicus [5] = experiment: Antiinflammatory activity in albino rat assessed as inhibition of carrageenan-induced paw edema at 0.28 mmol/kg, po administered 30 mins prior to carrageenan-challenge measured after 5 hrs relative to control; format: functional; summary of the method: as §1
Rattus norvegicus [6] = experiment: Ulcerogenic activity in albino rat carrageenan-induced paw edema model assessed as ulcer index at 0.28 mmol/kg, po (reference value: 0.60 +/- 0.05); format: toxicity, organism-based; settings: in vivo
Summary of the method: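 Rats given the compound orally at 0.28 mmol/kg, suspended in 0.5% aqueous CMC; vehicle-only control, n = 4 per group. Gastric ulcers graded by area: I (<1 mm²), II (1–3 mm²), III (>3 mm²). Ulcer index = 1×(level I count) + 2×(level II) + 3×(level III). Mean ± SEM, one-way ANOVA versus control.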

Rattus norvegicus [7] = experiment: Gastrointestinal toxicity in albino rat carrageenan-induced paw edema model assessed as decrease in thickness of gastric mucosa with marked loss of mucosal membrane at areas of ulceration at 0.28 mmol/kg, po by hematoxylin and eosin staining-based light microscopic analysis; format: organism-based; settings: in vivo
Summary of the method: (§2)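 Rats were dosed orally at 0.28 mmol/kg, suspended in 0.5% aqueous CMC; vehicle-only animals served as controls. After ulcer scoring, stomach sections were stained with haematoxylin and eosin: acid-alcohol differentiation, then 1% eosin for 10 min. Sections were dehydrated, cleared in xylene, mounted and examined by light microscopy.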

Rattus norvegicus [8] = experiment: Gastrointestinal toxicity in albino rat carrageenan-induced paw edema model assessed as capillary vasodilatation of lamina propria associated with accumulation of edema fluid at 0.28 mmol/kg, po by hematoxylin and eosin staining-based light microscopic analysis; format: organism-based; settings: in vivo; summary of the method: as §2
Rattus norvegicus [9] = experiment: Gastrointestinal toxicity in albino rat carrageenan-induced paw edema model assessed as acute inflammatory cell infiltrating its whole thickness at 0.28 mmol/kg, po by hematoxylin and eosin staining-based light microscopic analysis; format: organism-based; settings: in vivo; summary of the method: as §2
Rattus norvegicus [10] = experiment: Gastrointestinal toxicity in albino rat carrageenan-induced paw edema model assessed as destruction of surface epithelium and epithelial lining of gastric pits at 0.28 mmol/kg, po by hematoxylin and eosin staining-based light microscopic analysis; format: organism-based, Stomach; settings: in vivo; summary of the method: as §2
Rattus norvegicus [11] = experiment: Gastrointestinal toxicity in albino rat carrageenan-induced paw edema model assessed as severe atrophic gastritis and gland atrophy at 0.28 mmol/kg, po by hematoxylin and eosin staining-based light microscopic analysis; format: organism-based; settings: in vivo; summary of the method: as §2
Rattus norvegicus [12] = experiment: Gastrointestinal toxicity in albino rat carrageenan-induced paw edema model assessed as apoptotic glandular epithelial cells at 0.28 mmol/kg, po by hematoxylin and eosin staining-based light microscopic analysis; format: organism-based, Epithelial cell; settings: in vivo; summary of the method: as §2
Rattus norvegicus [13] = experiment: Gastrointestinal toxicity in albino rat carrageenan-induced paw edema model assessed as loss of morphology of glandular structures at 0.28 mmol/kg, po by hematoxylin and eosin staining-based light microscopic analysis; format: organism-based; settings: in vivo; summary of the method: as §2
[14] = Induction of nitric oxide release in phosphate buffer at 10^-4 M at pH 7.4 after 1 hr by Griess colorimetric method in presence of N-acetylcysteine; format: physicochemical; settings: pH 7.4, 1 h, 100 µM
Summary of the method: (§3)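 Final drug concentration 10^-4 M, added from DMF into 1:1 50 mM phosphate buffer (pH 7.4)/MeOH containing 5 × 10^-4 M N-acetylcysteine, at 37 °C. Nitrite read with Griess reagent after 10 min at room temperature, absorbance at 546 nm. Calibration with sodium nitrite standards (10–80 nmol/ml). Reported as mol NO per mol, n = 4 reaction mixtures.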

[15] = Induction of nitric oxide release in phosphate buffer at 10^-4 M at pH 7.4 after 2 hrs by Griess colorimetric method in presence of N-acetylcysteine; format: physicochemical; settings: pH 7.4, 2 h, 100 µM; summary of the method: as §3
[16] = Induction of nitric oxide release in phosphate buffer at 10^-4 M at pH 7.4 after 3 hrs by Griess colorimetric method in presence of N-acetylcysteine; format: physicochemical; settings: pH 7.4, 3 h, 100 µM; summary of the method: as §3
[17] = Induction of nitric oxide release in phosphate buffer at 10^-4 M at pH 7.4 after 4 hrs by Griess colorimetric method in presence of N-acetylcysteine; format: physicochemical; settings: pH 7.4, 4 h, 100 µM; summary of the method: as §3
[18] = Induction of nitric oxide release in phosphate buffer at 10^-4 M at pH 7.4 after 5 hrs by Griess colorimetric method in presence of N-acetylcysteine; format: physicochemical; settings: pH 7.4, 5 h, 100 µM; summary of the method: as §3
[19] = Induction of nitric oxide release in phosphate buffer at 10^-4 M at pH 7.4 after 6 hrs by Griess colorimetric method in presence of N-acetylcysteine; format: physicochemical; settings: pH 7.4, 6 h, 100 µM; summary of the method: as §3
[20] = Induction of nitric oxide release in HCl buffer at 10^-4 M at pH 1 after 1 hr by Griess colorimetric method in presence of N-acetylcysteine; format: physicochemical; settings: pH 1, 1 h, 100 µM
Summary of the method: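 Same Griess nitrite procedure at 10^-4 M final drug with N-acetylcysteine at 37 °C, but with 0.1 N HCl (pH 1) in place of the pH 7.4 phosphate buffer. Absorbance at 546 nm against a sodium nitrite calibration curve.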

Rattus norvegicus [21] = experiment: Gastrointestinal toxicity in albino rat carrageenan-induced paw edema model assessed as appearance of ulcer at 0.28 mmol/kg, po by hematoxylin and eosin staining-based light microscopic analysis; format: organism-based; settings: in vivo; summary of the method: as §2

Row | Activity [14] | Activity [15] | Activity [16] | Activity [17] | Activity [18] | Activity [19] | Activity [20] | Compound | inhibition in vivo at 280 µmol/kg (Rattus norvegicus [1]) | inhibition in vivo at 280 µmol/kg (Rattus norvegicus [2]) | inhibition in vivo at 280 µmol/kg (Rattus norvegicus [3]) | inhibition in vivo at 280 µmol/kg (Rattus norvegicus [4]) | inhibition in vivo at 280 µmol/kg (Rattus norvegicus [5]) | UI (Rattus norvegicus [6]) | Activity (Rattus norvegicus [7]) | Activity (Rattus norvegicus [8]) | Activity (Rattus norvegicus [9]) | Activity (Rattus norvegicus [11]) | further results
1 | – | – | – | – | – | – | – | COc1ccc2c(c1)c(CC(=O)O)c(C)n2C(=O)c1ccc(Cl)cc1 [INDOMETHACIN] | 51% | 67% | 74% | 83% | 87% | 63.34 | Toxic | Toxic | Toxic | Toxic | Activity (Rattus norvegicus [10]): Toxic; Activity (Rattus norvegicus [12]): Toxic
2 | – | – | – | – | – | – | – | C=CCn1c(SCC(=O)Nc2ccc(C(C)=O)cc2)nnc1-c1ccc(OC)c(OC)c1 | 56% | 57% | 58% | 70% | 64% | 2.45 | Toxic | – | – | – | Activity (Rattus norvegicus [13]): Toxic
3 | 0.13 mol/mol | 0.16 mol/mol | 0.32 mol/mol | 0.35 mol/mol | 0.27 mol/mol | 0.26 mol/mol | Not Active | C=CCn1c(SCC(=O)Nc2ccc(/C(C)=N/O)cc2)nnc1-c1ccc(OC)c(OC)c1 | 53% | 56% | 70% | 79% | 79% | 0.25 | – | Non-toxic | Non-toxic | Non-toxic | Activity (Rattus norvegicus [21]): Non-toxic
4 | 0.13 mol/mol | 0.17 mol/mol | 0.24 mol/mol | 0.29 mol/mol | 0.24 mol/mol | 0.23 mol/mol | Not Active | COc1ccc(-c2nnc(SCC(=O)Nc3ccc(/C(C)=N/O)cc3)n2-c2ccccc2)cc1 | 45% | 56% | 57% | 69% | 58% | 1.61 | – | – | – | – | –
